The results in this text go back to ChEMBL document CHEMBL1955846, “Aminopyrimidinone cdc7 kinase inhibitors” (Bioorg Med Chem Lett, 2012).

Test [1] concerns the target T1, CDC7/DBF4 (Cell division cycle 7-related protein kinase/Activator of S phase kinase) (Homo sapiens, UniProt O00311). The test is described as follows: Inhibition of human CDC7/DBF4 expressed using baculovirus expression system assessed as [33P]gamma-ATP incorporation into substrate after 60 mins by gamma counting.
Test [2] addresses T1, CDC7/DBF4 (Cell division cycle 7-related protein kinase/Activator of S phase kinase). The test is described as follows: Inhibition of CDC7/DBF4-mediated MCM2 phosphorylation in human HCT116 cells after 6 hrs by spectrophotometric analysis. It counts as cell-based, HCT-116.
Another test deals with HCT-116. The test is described as follows: Cytotoxicity against human HCT116 cells after 3 days by CellTitre Glo assay. The class given is functional, cell-based. To be noted: HCT-116, 72 h. The procedure, abridged: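 HCT-116 cells seeded at 3000 cells per well and held 24 h at 37 °C. Next day, treated with serial dilutions of inhibitor. After 3 days, an equal volume of Cell Titer GLO was added and luminescence read. EC50 derived from the viability readout.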

A value given as a limit tells only on which side of the number the result lay.

T1 sequence (Q9UBU7 whole entry): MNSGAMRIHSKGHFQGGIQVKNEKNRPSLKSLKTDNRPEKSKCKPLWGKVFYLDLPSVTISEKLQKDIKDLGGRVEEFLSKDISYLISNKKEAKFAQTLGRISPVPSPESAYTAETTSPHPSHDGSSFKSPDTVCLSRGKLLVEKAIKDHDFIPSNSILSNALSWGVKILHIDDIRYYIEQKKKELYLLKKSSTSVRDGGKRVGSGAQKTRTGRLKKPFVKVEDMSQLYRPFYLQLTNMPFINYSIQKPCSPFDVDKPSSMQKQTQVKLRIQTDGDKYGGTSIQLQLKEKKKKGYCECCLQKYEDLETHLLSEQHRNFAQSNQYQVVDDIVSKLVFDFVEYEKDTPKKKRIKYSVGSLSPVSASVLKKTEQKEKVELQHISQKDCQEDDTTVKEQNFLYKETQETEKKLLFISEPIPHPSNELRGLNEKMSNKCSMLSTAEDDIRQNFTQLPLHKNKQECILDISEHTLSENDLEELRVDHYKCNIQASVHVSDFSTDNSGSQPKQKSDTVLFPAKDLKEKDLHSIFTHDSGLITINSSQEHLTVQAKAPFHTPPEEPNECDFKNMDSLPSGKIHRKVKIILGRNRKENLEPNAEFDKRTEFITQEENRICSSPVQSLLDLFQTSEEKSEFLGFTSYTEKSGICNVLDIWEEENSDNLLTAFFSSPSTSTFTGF
T1 sequence (O00311 whole entry): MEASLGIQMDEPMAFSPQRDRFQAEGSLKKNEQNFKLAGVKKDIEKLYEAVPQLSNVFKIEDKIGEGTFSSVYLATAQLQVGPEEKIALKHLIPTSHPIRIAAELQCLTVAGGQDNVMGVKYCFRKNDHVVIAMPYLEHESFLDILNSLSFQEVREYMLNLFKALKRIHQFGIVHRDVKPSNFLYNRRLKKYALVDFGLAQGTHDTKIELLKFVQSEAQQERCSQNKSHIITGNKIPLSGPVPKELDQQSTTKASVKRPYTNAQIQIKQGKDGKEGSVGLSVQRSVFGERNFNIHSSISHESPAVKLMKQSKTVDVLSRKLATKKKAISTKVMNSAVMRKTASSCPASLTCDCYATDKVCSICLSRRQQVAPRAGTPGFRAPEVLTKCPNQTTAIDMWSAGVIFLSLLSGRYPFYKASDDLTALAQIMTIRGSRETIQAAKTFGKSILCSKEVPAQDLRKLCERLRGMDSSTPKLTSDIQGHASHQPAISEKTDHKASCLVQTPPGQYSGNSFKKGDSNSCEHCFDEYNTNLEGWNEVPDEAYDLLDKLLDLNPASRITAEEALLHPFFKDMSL

For `O=c1cc(-c2ccccc2)nc(NC2CCCCC2)[nH]1`, the Ki in test [1] was determined as 230 nM.
Same read-out and setting: to `O=c1cc(-c2cccnc2)nc(NC2CCCCC2)[nH]1` belongs > 1200 nM.
On the same count and under the same terms, the figure for `Nc1nccc(-c2cc(=O)[nH]c(NC3CCCCC3)n2)n1` is 5 nM.
As to `O=c1cc(-c2cn[nH]c2)nc(NC2CCCCC2)[nH]1`, the Ki in test [1] stood at 15 nM.
Still for that read-out and setting: the figure for `O=c1cc(-c2ccc3[nH]ncc3c2)nc(NC2CCCCC2)[nH]1` is 0.5 nM.
Regarding `O=c1cc(-c2c[nH]c3ncccc23)nc(NC2CCCCC2)[nH]1`, the EC50 in test [2] worked out at 60 nM; with HCT-116, 103 nM. In test [1], the Ki was < 0.07 nM.
`O=c1nc(-c2c[nH]c3ncccc23)nc(NC2CCCCC2)[nH]1`: the Ki in test [1] was found to be 0.3 nM.
Still for that read-out and setting: to `O=c1nc(-c2c[nH]c3ncccc23)cc(NC2CCCCC2)[nH]1` belongs 1.4 nM.
Still for that read-out and setting: the figure for `O=c1cc(-c2c[nH]c3ncccc23)cc(NC2CCCCC2)[nH]1` is 0.5 nM.
Still for that read-out and setting: to `O=c1cc(NC2CCCCC2)cc(-c2c[nH]c3ncccc23)[nH]1` belongs 1.1 nM.
Consider `Oc1cc(NC2CCCCC2)nc(-c2c[nH]c3ncccc23)c1`, for which, in test [1], the Ki was 5.4 nM.
Turning to `CN(c1nc(-c2c[nH]c3ncccc23)cc(=O)[nH]1)C1CCCCC1`, the EC50 came out at 15 nM in test [2] and 106 nM in the test on HCT-116. Besides, the Ki in test [1] is 0.09 nM.
The matching figures for `O=c1cc(-c2c[nH]c3ncccc23)nc(Nc2ccccc2)[nH]1`: 143 nM, 443 nM and 0.12 nM.
For the molecule `O=c1cc(-c2c[nH]c3ncccc23)nc(NCc2ccccc2)[nH]1`, the EC50 in test [2] was determined as 180 nM; in the test with HCT-116, 122 nM. Also, in test [1], the Ki is < 0.07 nM.
On the same counts, the results for `COCCN(CCOC)c1nc(-c2c[nH]c3ncccc23)cc(=O)[nH]1` are 60 nM, 2210 nM and 0.18 nM.
`O=c1cc(-c2c[nH]c3ncccc23)nc(N2CCOCC2)[nH]1`: the EC50 stood at 300 nM in test [2] and 450 nM in the test with HCT-116. In test [1], the Ki was determined as 0.18 nM.
The matching figures for `O=c1cc(-c2c[nH]c3ncccc23)nc(NC2CCOCC2)[nH]1`: 300 nM, 2460 nM and 0.14 nM.
On the same counts, the results for `CN1CCC(Nc2nc(-c3c[nH]c4ncccc34)cc(=O)[nH]2)CC1` are 2610 nM, 7370 nM and 0.11 nM.
The matching figures for `O=c1cc(-c2c[nH]c3ncccc23)nc(-c2ccccc2)[nH]1`: 410 nM, 830 nM and 0.25 nM.
As to `O=c1cc(-c2c[nH]c3ncccc23)nc(N2CCC(O)CC2)[nH]1`, the results for the EC50 (in test [2]; with HCT-116) were 1780 nM and 6190 nM, respectively. In test [1], the Ki stood at 0.2 nM.
Regarding `COC1CCN(c2nc(-c3c[nH]c4ncccc34)cc(=O)[nH]2)CC1`, the EC50 in test [2] worked out at 300 nM; with HCT-116 it was 520 nM. Further, the Ki in test [1] came out at 0.2 nM.
For `O=c1cc(-c2c[nH]c3ncccc23)nc(NC(c2ccccc2)c2ccccc2)[nH]1`, the Ki in test [1] is 328 nM.

Broadly, the Ki is the equilibrium dissociation constant of an inhibitor or competing ligand from its target. As usually defined, the EC50 is the concentration that produces a half-maximal response. A lower EC50 goes with higher potency in that assay.
